Results gathered from unrelated publications.
Compare with care: the assays were run in different laboratories.
HDAC5: Histone deacetylase 5 (HDAC5, Homo sapiens, UniProt Q9UQL6)
PPARG: Peroxisome proliferator-activated receptor gamma (PPARG, Homo sapiens, UniProt P37231)

SMILES | target | observed | action | technique | notes | measurement | result
CCCCc1nc2c(o1)c(N)nc1ccccc12 | Toll-like receptor 8 (TLR8, Homo sapiens, UniProt Q9NR97) | reporter gene | agonist |  |  | EC50 | 12500 nM
CCN(CC)Cc1ccc2cc(COC(=O)Nc3ccc(C(=O)NO)cc3)ccc2c1 | HDAC5 | cell-free assay |  |  |  | Kd | > 30.2 µM
Cc1cc2nc3c(=O)[nH]c(=O)nc-3n(C[C@H](O)[C@H](O)[C@H](O)COP(=O)(O)OP(=O)(O)OC[C@H]3O[C@@H](n4cnc5c(N)ncnc54)[C@H](O)[C@@H]3O)c2cc1C | YTH domain-containing family protein 2 (YTHDF2, Homo sapiens, UniProt Q9Y5A9) | binding |  |  | lysate | Kd | 0.062 µM
CC[C@H](C)[C@H](NC(=O)[C@H](Cc1ccccc1)NC(=O)[C@H](CCC(=O)O)NC(=O)[C@H](CCCCN)NC(=O)[C@H](C)NC(=O)[C@H](C)NC(=O)[C@H](CCC(N)=O)NC(=O)CNC(=O)[C@H](CCC(=O)O)NC(=O)[C@H](CC(C)C)NC(=O)[C@H](Cc1ccc(O)cc1)NC(=O)[C@H](CO)NC(=O)[C@H](CO)NC(=O)[C@@H](NC(=O)[C@H](CC(=O)O)NC(=O)[C@H](CO)NC(=O)[C@@H](NC(=O)[C@H](Cc1ccccc1)NC(=O)[C@@H](NC(=O)CNC(=O)[C@H](CCC(=O)O)NC(=O)[C@H](C)NC(=O)[C@H](Cc1c[nH]cn1)NC[C@H](C)N)[C@@H](C)O)[C@@H](C)O)C(C)C)C(=O)N[C@@H](C)C(=O)N[C@@H](Cc1c[nH]c2ccccc12)C(=O)N[C@@H](CC(C)C)C(=O)N[C@H](C(=O)N[C@@H](CCCCN)C(=O)NCC(=O)N[C@@H](CCCNC(=N)N)C(N)=O)C(C)C | Glucagon-like peptide 1 receptor (GLP1R, Homo sapiens, UniProt P43220) | reporter gene | agonist | luciferase |  | EC50 | 0.00251 nM
C#Cc1cccc(Nc2ncnc3cc(OC)c(OCCCCCCC(=O)NO)cc23)c1 | HDAC5 | cell-free assay |  |  |  | Kd | > 30.2 µM
CCCCCCCC/C=C\CCCCCCCC(=O)O[C@H](CC(=O)[O-])C[N+](C)(C)C | Pantothenate kinase 3 (PANK3, Homo sapiens, UniProt Q9H999) | enzyme activity | inhibitor | radiometric |  | EC50 | 600 nM
CC(=O)c1cc([N+](=O)[O-])c(Sc2cccc(Cl)c2Cl)s1 | Caspase-3 (CASP3, Homo sapiens, UniProt P42574) | enzyme activity | inhibitor |  |  | EC50 | > 50000 nM
Cc1ccc(-c2ccc(F)cc2COc2ccc(CCC(=O)O)cc2)cc1 | PPARG | reporter gene | agonist | luciferase |  | EC50 | > 100000 nM
CSCC[C@H](NC(=O)[C@H](CCC(=O)O)NC(=O)[C@@H]1CCCN1C(=O)[C@@H](NC(=O)[C@@H]1CCCN1)[C@@H](C)O)C(=O)N[C@@H](CCCNC(=N)N)C(=O)N[C@@H](CCC(=O)O)C(=O)N[C@@H](CCCCN)C(=O)N[C@@H](CC(C)C)C(=O)N[C@H]1CSSC[C@@H]2NC(=O)[C@@H](NC(=O)[C@H](Cc3ccc(O)cc3)NC(=O)[C@H](CCCNC(=N)N)NC(=O)[C@H](C)NC(=O)[C@@H]3CCCN3C(=O)[C@H](CC(N)=O)NC(=O)[C@@H](NC(=O)[C@H](C)NC(=O)[C@H](C)NC(=O)[C@H](C)N)[C@@H](C)O)CSSC[C@H](NC(=O)CNC(=O)[C@H](CO)NC(=O)[C@H](CC(C)C)NC2=O)C(=O)N[C@@H]([C@@H](C)O)C(=O)N[C@@H](CCC(N)=O)C(=O)N[C@@H](CCC(N)=O)C(=O)N[C@@H](CC(=O)O)C(=O)N[C@@H](CC(C)C)C(=O)N[C@@H](CC(C)C)C(=O)N[C@@H]([C@@H](C)O)C(=O)N[C@@H](CC(C)C)C(=O)N[C@H](C(=O)N2CCC[C@H]2C(=O)N[C@@H](Cc2ccc(O)cc2)C(=O)O)CSSC[C@@H](C(=O)NCC(=O)NCC(=O)N2CCC[C@H]2C(=O)N[C@@H](CCCNC(=N)N)C(=O)N[C@@H](Cc2c[nH]c3ccccc23)C(=O)N[C@@H](CO)C(=O)N[C@H](C(=O)N[C@@H](CCC(=O)O)C(=O)N[C@@H](C)C(=O)O)[C@@H](C)O)NC(=O)[C@H](C(C)C)NC(=O)[C@H](CCCNC(=N)N)NC(=O)[C@H](C(C)C)NC(=O)[C@H](CC(C)C)NC(=O)[C@H](C)NC(=O)[C@H](CCCNC(=N)N)NC(=O)[C@H](C(C)C)NC(=O)[C@H](Cc2ccccc2)NC(=O)[C@H](Cc2c[nH]cn2)NC(=O)[C@H](Cc2c[nH]cn2)NC(=O)CNC1=O | Relaxin receptor 2 (RXFP2, Homo sapiens, UniProt Q8WXD0) | cAMP | agonist |  |  | EC50 | 0.0166 nM
Cc1noc(C)c1-c1ccc(-c2nc3cnccn3c2NC(C)(C)C)cc1 | Bromodomain and PHD finger-containing protein 3 (BRPF3, Homo sapiens, UniProt Q9ULD4) | cell-free assay |  | competition with immobilised ligand |  | Kd | 40 µM
c1ccc2c(Oc3nc(Nc4ccc(N5CCOCC5)cc4)c4ncn(C5CCCCC5)c4n3)cccc2c1 | Protein smoothened (SMO, Homo sapiens, UniProt Q99835) | GTPγS binding | agonist | radiometric | cell membranes | EC50 | 229 nM
CC[C@@H](Oc1cccc(CN(CCCOc2ccc(OC)cc2)c2nc3ccccc3o2)c1)C(=O)O | PPARG | binding |  | ITC |  | Kd | 9.03 µM
